21 compounds from ChEMBL document CHEMBL1126031, “1,2,3-trisubstituted cyclopropanes as conformationally restricted peptide isosteres: application to the design and synthesis of novel renin inhibitors” (J Med Chem, 1992) can be followed below.

Series [1] has as its target T1, Renin (Homo sapiens, UniProt P00797).
T1 sequence (P00797 whole entry): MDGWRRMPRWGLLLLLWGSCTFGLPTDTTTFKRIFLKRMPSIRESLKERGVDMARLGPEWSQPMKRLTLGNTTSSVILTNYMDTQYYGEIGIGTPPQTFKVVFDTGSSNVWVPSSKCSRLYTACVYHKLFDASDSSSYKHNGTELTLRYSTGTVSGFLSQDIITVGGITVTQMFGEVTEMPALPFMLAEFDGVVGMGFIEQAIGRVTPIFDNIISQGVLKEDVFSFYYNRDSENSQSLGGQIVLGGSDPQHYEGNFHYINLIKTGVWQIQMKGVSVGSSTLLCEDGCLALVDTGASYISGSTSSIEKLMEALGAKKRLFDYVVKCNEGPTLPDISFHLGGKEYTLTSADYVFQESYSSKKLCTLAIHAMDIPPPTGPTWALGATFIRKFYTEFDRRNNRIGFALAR
The series can be described thus: In vitro potency against human plasma renin at pH 7.4. It is filed as cell-free. In a few lines:
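Renin in human plasma, assayed at pH 7.4 by a procedure from earlier work.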

For series [2], the target named is T1, Renin. The series can be described thus: In vitro inhibition of purified human renin at a pH of 6.0. In a few lines: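 Purified human renin, assayed at pH 6.0 by a procedure from earlier work.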
Series [3] can be described thus: Half life of the compound.
Series [4] has as its target T2, Renin (Homo sapiens) (UniProt P00797).
T2 sequence (whole entry): T1 sequence (P00797 whole entry)
The series can be described thus: In vitro potency to inhibit human plasma renin at a pH of 7.4 and at 1*10e-6 M concentration. The format is cell-free.

For the compound `CC[C@H]1[C@@H](C(=O)N[C@@H](Cc2cscn2)C(=O)N[C@@H](CC2CCCCC2)[C@@H](O)[C@@H](O)CC(C)C)[C@@H]1C(=O)N1CCOCC1`, the 50% inhibitory concentration (IC50) (commonly the concentration that gives 50% inhibition) was determined as 610 nM in series [1] and 16 nM in series [2].
For `CC(C)C[C@H](O)[C@H](O)[C@H](CC1CCCCC1)NC(=O)[C@H](Cc1cscn1)NC(=O)C1[C@@H](c2ccccc2)[C@H]1c1ccccc1` (stereo not given in full), the figures for the IC50 in series [1] and in series [2] were 810 nM and 1.1 nM, respectively.
In turn, `CC(C)C[C@H](O)[C@H](O)[C@H](CC1CCCCC1)NC(=O)[C@H](Cc1cscn1)NC(=O)[C@H](CC(=O)N1CCOCC1)Cc1ccccc1` gave an IC50 in series [2] of 150 nM.
Regarding `CC(C)C[C@H](O)[C@H](O)[C@H](CC1CCCCC1)NC(=O)[C@H](Cc1cscn1)NC(=O)[C@H]1[C@H](Cc2ccccc2)[C@@H]1C(=O)N1CCOCC1`, the values for the IC50 in series [1] and in series [2] were 370 nM and 10 nM, respectively.
In the same order, the values of `CCOC(=O)N[C@@H](Cc1ccc(I)cc1)C(=O)N[C@@H](CC(C)C)C(=O)N[C@@H](CC1CCCCC1)[C@@H](O)[C@@H](O)CC(C)C` are 300 nM and 2.4 nM.
For `CC(C)C[C@@H]1[C@H](C(=O)N[C@@H](Cc2cscn2)C(=O)N[C@@H](CC2CCCCC2)[C@@H](O)[C@@H](O)CC(C)C)[C@H]1C(=O)N1CCOCC1`, in series [2], the IC50 amounted to 33 nM.
The same measure, in the same setting: next, `CC(C)C[C@H](O)[C@H](O)[C@H](CC1CCCCC1)NC(=O)[C@H](Cc1cscn1)NC(=O)[C@H]1[C@H](C(=O)N2CCOCC2)[C@H]1c1ccccc1`: 200 nM; `CC[C@H]1[C@H](C(=O)N[C@@H](Cc2cscn2)C(=O)N[C@@H](CC2CCCCC2)[C@@H](O)[C@@H](O)CC(C)C)[C@H]1C(=O)N1CCOCC1`: 200 nM; `CC(C)C[C@H](O)[C@H](O)[C@H](CC1CCCCC1)NC(=O)[C@H](Cc1cscn1)NC(=O)[C@H]1[C@@H](Cc2ccccc2)[C@@H]1C(=O)N1CCOCC1`: 27 nM.
Regarding `CC(C)C[C@H](O)[C@H](O)[C@H](CC1CCCCC1)NC(=O)[C@H](Cc1cscn1)NC(=O)[C@H]1[C@H](C(=O)N2CCOCC2)[C@@H]1c1ccccc1`, the half-life (commonly the time in which the quantity being followed falls by half) in series [3] is more than 5 h. Also, the IC50 in series [1] stood at 20 nM; in series [2] it was 0.7 nM.
In the case of `CC(C)C[C@H](O)[C@H](O)[C@H](CC1CCCCC1)NC(=O)[C@H](Cc1cscn1)NC(=O)[C@@H](CC(=O)N1CCOCC1)Cc1ccccc1`, the IC50 in series [1] worked out at 8.3 nM; in series [2], 0.36 nM.
For the compound `CC[C@@H]1[C@@H](C(=O)N[C@@H](Cc2cscn2)C(=O)N[C@@H](CC2CCCCC2)[C@@H](O)[C@@H](O)CC(C)C)[C@@H]1C(=O)N1CCOCC1`, the values for the IC50 in series [1] and in series [2] were 230 nM and 10 nM, respectively.
As to `CC(C)C[C@@H]1[C@@H](C(=O)N[C@@H](Cc2cscn2)C(=O)N[C@@H](CC2CCCCC2)[C@@H](O)[C@@H](O)CC(C)C)[C@@H]1C(=O)N1CCOCC1`, the IC50 in series [1] turned out to be 41 nM; in series [2] it was 2.1 nM.
In series [2], `CC[C@@H]1[C@H](C(=O)N[C@@H](Cc2cscn2)C(=O)N[C@@H](CC2CCCCC2)[C@@H](O)[C@@H](O)CC(C)C)[C@H]1C(=O)N1CCOCC1` returned an IC50 of 92 nM.
For the compound `CC(C)C[C@H](O)[C@H](O)[C@H](CC1CCCCC1)NC(=O)[C@H](Cc1cscn1)NC(=O)[C@@H]1[C@@H](Cc2ccccc2)[C@H]1C(=O)N1CCOCC1`, the IC50 in series [1] was more than 1000 nM; in series [2], 25 nM. In addition, in series [4], the inhibition (usually the percentage by which the read-out fell short of the control) was 30%.
Compound `CC(C)C[C@H](O)[C@H](O)[C@H](CC1CCCCC1)NC(=O)[C@H](Cc1cscn1)NC(=O)[C@@H]1[C@@H](C(=O)N2CCOCC2)[C@@H]1c1ccccc1` registered an IC50 in series [2] of 120 nM.
On to `CC(C)C[C@H](O)[C@H](O)[C@H](CC1CCCCC1)NC(=O)[C@H](Cc1cscn1)NC(=O)[C@@H]1[C@@H](C(=O)N2CCOCC2)[C@H]1c1ccccc1`, for which the IC50 in series [2] turned out to be 120 nM.
The compound `CC(C)C[C@H]1[C@H](C(=O)N[C@@H](Cc2cscn2)C(=O)N[C@@H](CC2CCCCC2)[C@@H](O)[C@@H](O)CC(C)C)[C@H]1C(=O)N1CCOCC1` yielded an IC50 in series [2] of 44 nM. Against the preceding compound, the IC50 is about 2.7-fold lower.
For `CC(C)C[C@H]1[C@@H](C(=O)N[C@@H](Cc2cscn2)C(=O)N[C@@H](CC2CCCCC2)[C@@H](O)[C@@H](O)CC(C)C)[C@@H]1C(=O)N1CCOCC1`, the IC50 in series [1] is more than 1000 nM; in series [2], 19 nM. Also, the inhibition in series [4] turned out to be 46%.
Turning to `CC(C)C[C@H](O)[C@H](O)[C@H](CC1CCCCC1)NC(=O)[C@H](Cc1cscn1)NC(=O)[C@@H]1[C@H](Cc2ccccc2)[C@H]1C(=O)N1CCOCC1`, the IC50 in series [2] is 120 nM.
As for `CC(C)C[C@H](O)[C@H](O)[C@H](CC1CCCCC1)NC(=O)[C@H](Cc1cscn1)NC(=O)C(Cc1ccccc1)Cc1ccccc1`, the figures for the IC50 in series [1] and in series [2] were 54 nM and 0.47 nM, respectively.
